Assay [1] deals with T1, Ectonucleoside triphosphate diphosphohydrolase 2 (Homo sapiens) (UniProt Q9Y5L3).
T1 sequence (whole entry): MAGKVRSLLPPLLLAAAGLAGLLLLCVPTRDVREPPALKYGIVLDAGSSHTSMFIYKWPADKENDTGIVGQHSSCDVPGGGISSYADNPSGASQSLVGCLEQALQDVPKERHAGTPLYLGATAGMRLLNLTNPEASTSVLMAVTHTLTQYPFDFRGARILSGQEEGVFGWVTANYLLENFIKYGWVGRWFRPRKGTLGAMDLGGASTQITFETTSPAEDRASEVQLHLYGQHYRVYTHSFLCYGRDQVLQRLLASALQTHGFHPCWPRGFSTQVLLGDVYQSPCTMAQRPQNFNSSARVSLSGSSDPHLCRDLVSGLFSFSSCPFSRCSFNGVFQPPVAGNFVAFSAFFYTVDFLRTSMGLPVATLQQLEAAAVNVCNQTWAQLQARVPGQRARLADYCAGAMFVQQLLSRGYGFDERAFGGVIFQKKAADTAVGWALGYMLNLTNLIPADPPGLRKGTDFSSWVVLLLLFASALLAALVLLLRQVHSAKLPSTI
Nature of the assay: Inhibition of human NTPDase2 assessed as amount of inorganic phosphate released using ATP as the substrate preincubated at 100 uM for 3 mins before substrate addition after 15 mins by malachite green reagent method. The procedure, abridged: (§1)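 Crude extracts of COS-7 cells transiently transfected with human NTPDase1, -2, -3 or -8, preincubated 3 min at 37 °C in Tris-Ringer medium pH 7.4 with analogue (final 100 μM). Started with 100 μM ATP, stopped after 15 min with malachite green; released Pi read at 630 nm. ATP alone set as 100%. Mean ± SD of 3−6 experiments in triplicate.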

The target in assay [2] is T2, Ectonucleoside triphosphate diphosphohydrolase 3 (Homo sapiens) (UniProt O75355).
T2 sequence (whole entry): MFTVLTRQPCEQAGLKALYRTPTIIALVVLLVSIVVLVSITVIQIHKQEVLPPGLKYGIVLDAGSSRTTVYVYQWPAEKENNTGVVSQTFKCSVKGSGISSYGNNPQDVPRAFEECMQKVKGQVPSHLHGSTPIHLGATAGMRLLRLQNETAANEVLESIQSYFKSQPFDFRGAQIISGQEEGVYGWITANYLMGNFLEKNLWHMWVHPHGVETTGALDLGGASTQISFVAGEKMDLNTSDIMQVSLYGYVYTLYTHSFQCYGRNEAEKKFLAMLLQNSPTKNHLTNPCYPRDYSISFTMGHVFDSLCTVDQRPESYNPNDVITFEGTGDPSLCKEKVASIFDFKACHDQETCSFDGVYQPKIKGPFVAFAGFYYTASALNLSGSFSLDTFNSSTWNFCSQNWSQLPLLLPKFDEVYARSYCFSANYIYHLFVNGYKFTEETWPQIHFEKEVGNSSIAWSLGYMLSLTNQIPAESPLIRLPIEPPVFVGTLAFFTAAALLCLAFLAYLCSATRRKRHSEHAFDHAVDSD
Nature of the assay: Inhibition of human NTPDase3 assessed as amount of inorganic phosphate released using ATP as the substrate preincubated at 100 uM for 3 mins before substrate addition after 15 mins by malachite green reagent method. In outline: as §1

Assay [3] has as its target T3, Ectonucleoside triphosphate diphosphohydrolase 1 (Homo sapiens) (UniProt P49961).
T3 sequence (whole entry): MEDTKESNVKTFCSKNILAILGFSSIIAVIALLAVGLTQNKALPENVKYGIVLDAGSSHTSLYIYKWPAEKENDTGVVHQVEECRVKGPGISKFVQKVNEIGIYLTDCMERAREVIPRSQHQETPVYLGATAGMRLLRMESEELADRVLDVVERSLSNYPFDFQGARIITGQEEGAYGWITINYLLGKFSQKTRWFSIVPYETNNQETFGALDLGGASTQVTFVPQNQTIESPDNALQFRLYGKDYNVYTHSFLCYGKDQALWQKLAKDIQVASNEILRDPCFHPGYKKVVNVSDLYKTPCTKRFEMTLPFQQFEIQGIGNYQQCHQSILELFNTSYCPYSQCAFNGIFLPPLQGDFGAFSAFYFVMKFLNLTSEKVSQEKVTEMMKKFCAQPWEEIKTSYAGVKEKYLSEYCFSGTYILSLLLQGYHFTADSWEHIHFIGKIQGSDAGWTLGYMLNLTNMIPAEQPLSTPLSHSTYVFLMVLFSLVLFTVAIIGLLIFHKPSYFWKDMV
The assay can be described thus: Inhibition of human NTPDase1 assessed as amount of inorganic phosphate released using ATP as the substrate preincubated at 100 uM for 3 mins before substrate addition after 15 mins by malachite green reagent method. In outline: as §1

Assay [4] has as its target T4, Ectonucleotide pyrophosphatase/phosphodiesterase family member 3 (Homo sapiens) (UniProt O14638).
T4 sequence (whole entry): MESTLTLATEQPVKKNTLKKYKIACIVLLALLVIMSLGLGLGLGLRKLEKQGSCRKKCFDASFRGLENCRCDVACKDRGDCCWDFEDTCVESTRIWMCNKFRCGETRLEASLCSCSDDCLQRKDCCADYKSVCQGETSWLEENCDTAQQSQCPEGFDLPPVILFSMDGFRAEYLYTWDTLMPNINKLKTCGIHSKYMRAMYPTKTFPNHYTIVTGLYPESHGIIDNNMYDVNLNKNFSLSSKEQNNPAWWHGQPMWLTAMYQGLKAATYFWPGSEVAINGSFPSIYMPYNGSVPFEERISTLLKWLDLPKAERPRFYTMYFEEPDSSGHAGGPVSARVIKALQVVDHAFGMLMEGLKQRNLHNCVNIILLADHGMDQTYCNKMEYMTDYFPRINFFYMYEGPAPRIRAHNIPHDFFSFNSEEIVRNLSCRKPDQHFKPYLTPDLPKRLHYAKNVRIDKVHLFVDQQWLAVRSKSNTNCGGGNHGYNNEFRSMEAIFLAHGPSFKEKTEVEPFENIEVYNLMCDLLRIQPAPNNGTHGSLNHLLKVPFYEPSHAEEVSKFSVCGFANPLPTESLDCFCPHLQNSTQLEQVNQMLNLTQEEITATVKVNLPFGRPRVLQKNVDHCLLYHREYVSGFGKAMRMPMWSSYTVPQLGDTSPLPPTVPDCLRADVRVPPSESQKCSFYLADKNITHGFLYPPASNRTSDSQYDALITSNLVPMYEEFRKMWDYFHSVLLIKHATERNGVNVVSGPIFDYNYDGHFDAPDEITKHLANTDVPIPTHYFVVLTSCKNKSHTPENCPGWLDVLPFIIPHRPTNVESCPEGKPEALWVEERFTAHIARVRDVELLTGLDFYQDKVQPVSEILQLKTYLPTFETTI
The assay can be described thus: Inhibition of NPP3 in human HTB-85 cells assessed as production of p-nitrophenol using pnp-TMP at 100 uM measured after 20 mins by spectrophotometry. It is filed as cell-based. The procedure, abridged:
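Intact osteocarcinoma HTB85 (SaOS-2) cells in 24-well plates, 0.5 mL incubation mixture, analogue and pnp-TMP each at 100 μM. After 20 min an aliquot was read for p-nitrophenol at 410 nm. Substrate alone set as 100%. Mean ± SD of three experiments in triplicate.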

A word on the inhibition: it is the drop in the measured response relative to a control, in per cent.

Turning to `B[P@](=O)(OC[C@H]1O[C@@H](n2cnc3c(N)ncnc32)[C@H](O)[C@@H]1O)OP(=O)(O)CP(=O)(O)O`, the inhibition in assay [1] was under 18%; in assay [2], under 18%; in assay [3], under 18%; in assay [4], 41%.
Consider `B[P@](=O)(OC[C@H]1O[C@@H](n2cnc3c(N)nc(SC)nc32)[C@H](O)[C@@H]1O)OP(=O)(O)CP(=O)(O)O`, for which the inhibition is under 18% in assay [1], under 18% in assay [2], under 18% in assay [3] and 90% in assay [4].
In the case of `B[P@@](=O)(OC[C@H]1O[C@@H](n2cnc3c(N)nc(SC)nc32)[C@H](O)[C@@H]1O)OP(=O)(O)C(F)(F)P(=O)(O)O`, the inhibition in assay [1] and in assay [3] was 50% each time.
Take `B[P@@](=O)(OC[C@H]1O[C@@H](n2cnc3c(N)ncnc32)[C@H](O)[C@@H]1O)OP(=O)(O)CP(=O)(O)O`: the inhibition in assay [1] was under 18%; in assay [2], under 18%; in assay [3], under 18%; in assay [4], 90%.
Consider `CSc1nc(N)c2ncn([C@@H]3O[C@H](COP(=O)(O)C(F)(F)P(=O)(O)O)[C@@H](O)[C@H]3O)c2n1`, for which the inhibition in assay [1] was under 18%; in assay [2] it was under 18%; in assay [3], under 18%; in assay [4], 41%.

The values above are taken from ChEMBL document CHEMBL3085721, “Nonhydrolyzable ATP analogues as selective inhibitors of human NPP1: a combined computational/experimental study” (J Med Chem, 2013).
